Laboratory results as given in ChEMBL document CHEMBL1152191, “Identification and optimization of N3,N6-diaryl-1H-pyrazolo[3,4-d]pyrimidine-3,6-diamines as a novel class of ACK1 inhibitors” (Bioorg Med Chem Lett, 2008).

Legend:
Activated CDC42 kinase 1 [1] = target: T1, Activated CDC42 kinase 1 (Homo sapiens, UniProt Q07912); assay: Inhibition of flag-tagged ACK1 autophosphorylation expressed in human 293 cells; assay type: cell-based, HEK293
How it was run: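 293 cells stably expressing Flag-ACK1 are detached with PBS/EDTA, washed, and pre-incubated in suspension with DMSO or compound. They are then re-plated for 2 h in medium with 10% FCS, with directly lysed cells as control. Autophosphorylation is read by anti-pTyr western blot after Flag IP, and IC50 determined.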

[2] = AUC in Sprague-Dawley rat at 0.5 mg/kg, iv; assay type: ADME, organism-based; parameters: dose 0.5 mg/kg, route intravenous; settings: plasma
How it was run: (§1)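 Male Sprague–Dawley rats received 0.5 mg/kg as an iv dose, with n = 3 animals per study. CL, Vss, MRT and AUC were derived from the plasma concentration profile.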

Activated CDC42 kinase 1 [3] = target: T1, Activated CDC42 kinase 1; assay: Inhibition of histidine-tagged ACK1 (amino acids 117 to 489) expressed in SF9 cells
[4] = Mean residence time in Sprague-Dawley rat at 0.5 mg/kg, iv; assay type: ADME, organism-based; parameters: dose 0.5 mg/kg, route intravenous; settings: in vivo; how it was run: as §1
[5] = Volume of distribution at steady state in Sprague-Dawley rat at 0.5 mg/kg, iv; assay type: ADME, organism-based; parameters: dose 0.5 mg/kg, route intravenous; settings: in vivo, read-out: Vdss; how it was run: as §1
[6] = Clearance in Sprague-Dawley rat at 0.5 mg/kg, iv; assay type: ADME, organism-based; parameters: dose 0.5 mg/kg, route intravenous; settings: in vivo; how it was run: as §1
[7] = target: Vascular endothelial growth factor receptor 2 (Homo sapiens, UniProt P35968); assay: Inhibition of KDR
[8] = target: T2, Tyrosine-protein kinase JAK3 (Homo sapiens, UniProt P52333); assay: Inhibition of Jak3
T2 sequence (P52333 whole entry): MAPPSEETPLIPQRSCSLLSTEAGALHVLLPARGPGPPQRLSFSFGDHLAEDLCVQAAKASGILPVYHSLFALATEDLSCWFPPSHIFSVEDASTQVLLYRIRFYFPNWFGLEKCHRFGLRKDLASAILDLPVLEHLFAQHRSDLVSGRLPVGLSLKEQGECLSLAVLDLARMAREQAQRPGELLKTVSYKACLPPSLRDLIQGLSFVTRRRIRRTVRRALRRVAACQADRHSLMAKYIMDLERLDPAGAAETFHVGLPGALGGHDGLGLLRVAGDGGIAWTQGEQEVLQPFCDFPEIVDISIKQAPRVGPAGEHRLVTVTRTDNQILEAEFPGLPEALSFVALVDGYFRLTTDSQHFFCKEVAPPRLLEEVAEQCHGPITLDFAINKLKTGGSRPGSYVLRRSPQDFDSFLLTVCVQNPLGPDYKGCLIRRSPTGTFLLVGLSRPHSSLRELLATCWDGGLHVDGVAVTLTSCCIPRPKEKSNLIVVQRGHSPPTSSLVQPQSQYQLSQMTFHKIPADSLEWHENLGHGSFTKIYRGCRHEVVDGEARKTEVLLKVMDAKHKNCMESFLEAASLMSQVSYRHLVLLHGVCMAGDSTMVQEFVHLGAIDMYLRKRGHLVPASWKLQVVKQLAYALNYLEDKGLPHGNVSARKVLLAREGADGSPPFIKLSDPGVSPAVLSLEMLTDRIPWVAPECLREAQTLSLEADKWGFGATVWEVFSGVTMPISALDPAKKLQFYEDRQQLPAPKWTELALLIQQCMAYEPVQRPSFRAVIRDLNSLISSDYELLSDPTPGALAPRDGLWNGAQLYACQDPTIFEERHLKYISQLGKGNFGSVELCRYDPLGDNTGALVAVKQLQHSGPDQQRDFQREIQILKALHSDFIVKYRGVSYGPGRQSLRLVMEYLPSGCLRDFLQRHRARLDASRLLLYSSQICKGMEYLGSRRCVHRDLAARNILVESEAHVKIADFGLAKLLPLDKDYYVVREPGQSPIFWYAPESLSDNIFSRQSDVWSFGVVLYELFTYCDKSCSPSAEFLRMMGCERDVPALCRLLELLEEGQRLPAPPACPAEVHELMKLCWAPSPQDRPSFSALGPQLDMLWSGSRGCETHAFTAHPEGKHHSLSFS

Angiopoietin-1 receptor = Angiopoietin-1 receptor (Homo sapiens, UniProt Q02763); assay: Inhibition of Tie2
[9] = target: Tyrosine-protein kinase Lck (Homo sapiens, UniProt P06239); assay: Inhibition of LCK
[10] = target: Tyrosine-protein kinase BTK (Homo sapiens, UniProt Q06187); assay: Inhibition of BTK
[11] = AUC in Sprague-Dawley rat at 0.4 mg/kg, iv; assay type: ADME, organism-based; parameters: dose 0.4 mg/kg, route intravenous; settings: plasma
How it was run: (§2)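 Male Sprague–Dawley rats were dosed intravenously; clearance and AUC were taken from the plasma profile.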

[12] = Clearance in Sprague-Dawley rat at 0.4 mg/kg, iv; assay type: ADME, organism-based; parameters: dose 0.4 mg/kg, route intravenous; settings: in vivo; how it was run: as §2
[13] = Oral bioavailability in Sprague-Dawley rat at 4 mg/kg; assay type: ADME, organism-based; settings: in vivo

Vascular endothelial growth factor receptor 2, sequence (P35968 whole entry): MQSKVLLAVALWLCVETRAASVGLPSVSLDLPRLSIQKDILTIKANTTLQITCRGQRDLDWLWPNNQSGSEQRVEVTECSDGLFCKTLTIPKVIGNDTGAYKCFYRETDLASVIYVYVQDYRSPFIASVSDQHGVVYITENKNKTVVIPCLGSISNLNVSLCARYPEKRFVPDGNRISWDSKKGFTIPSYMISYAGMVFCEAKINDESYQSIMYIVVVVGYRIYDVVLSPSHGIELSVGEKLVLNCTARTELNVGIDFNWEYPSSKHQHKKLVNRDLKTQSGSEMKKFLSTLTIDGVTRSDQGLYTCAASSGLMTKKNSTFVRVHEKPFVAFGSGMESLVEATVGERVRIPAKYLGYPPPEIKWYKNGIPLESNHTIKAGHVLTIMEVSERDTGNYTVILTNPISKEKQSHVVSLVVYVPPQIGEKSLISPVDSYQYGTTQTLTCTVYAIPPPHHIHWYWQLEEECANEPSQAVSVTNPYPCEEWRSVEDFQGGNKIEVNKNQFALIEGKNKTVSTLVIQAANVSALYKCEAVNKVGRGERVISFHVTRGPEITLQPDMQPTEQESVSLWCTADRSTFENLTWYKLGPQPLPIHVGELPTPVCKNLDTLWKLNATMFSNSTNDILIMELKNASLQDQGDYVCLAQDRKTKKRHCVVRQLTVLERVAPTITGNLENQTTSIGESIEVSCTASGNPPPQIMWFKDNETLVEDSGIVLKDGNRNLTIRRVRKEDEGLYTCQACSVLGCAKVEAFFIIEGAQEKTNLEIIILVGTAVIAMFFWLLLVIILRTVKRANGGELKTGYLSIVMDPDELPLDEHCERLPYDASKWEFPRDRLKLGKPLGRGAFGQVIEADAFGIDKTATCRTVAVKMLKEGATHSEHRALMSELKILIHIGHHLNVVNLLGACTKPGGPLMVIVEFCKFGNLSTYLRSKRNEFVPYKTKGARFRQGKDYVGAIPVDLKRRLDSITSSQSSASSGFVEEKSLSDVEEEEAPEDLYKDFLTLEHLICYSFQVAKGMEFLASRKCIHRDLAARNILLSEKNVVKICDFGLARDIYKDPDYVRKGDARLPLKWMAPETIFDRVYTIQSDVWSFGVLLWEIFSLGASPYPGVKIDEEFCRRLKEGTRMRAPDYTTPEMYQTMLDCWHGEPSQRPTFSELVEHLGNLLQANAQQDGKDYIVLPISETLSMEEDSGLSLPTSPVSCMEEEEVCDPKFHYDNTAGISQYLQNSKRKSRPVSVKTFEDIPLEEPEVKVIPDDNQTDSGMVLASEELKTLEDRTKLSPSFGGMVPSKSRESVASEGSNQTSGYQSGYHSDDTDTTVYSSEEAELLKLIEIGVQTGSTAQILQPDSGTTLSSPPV
Tyrosine-protein kinase BTK, sequence (Q06187 whole entry): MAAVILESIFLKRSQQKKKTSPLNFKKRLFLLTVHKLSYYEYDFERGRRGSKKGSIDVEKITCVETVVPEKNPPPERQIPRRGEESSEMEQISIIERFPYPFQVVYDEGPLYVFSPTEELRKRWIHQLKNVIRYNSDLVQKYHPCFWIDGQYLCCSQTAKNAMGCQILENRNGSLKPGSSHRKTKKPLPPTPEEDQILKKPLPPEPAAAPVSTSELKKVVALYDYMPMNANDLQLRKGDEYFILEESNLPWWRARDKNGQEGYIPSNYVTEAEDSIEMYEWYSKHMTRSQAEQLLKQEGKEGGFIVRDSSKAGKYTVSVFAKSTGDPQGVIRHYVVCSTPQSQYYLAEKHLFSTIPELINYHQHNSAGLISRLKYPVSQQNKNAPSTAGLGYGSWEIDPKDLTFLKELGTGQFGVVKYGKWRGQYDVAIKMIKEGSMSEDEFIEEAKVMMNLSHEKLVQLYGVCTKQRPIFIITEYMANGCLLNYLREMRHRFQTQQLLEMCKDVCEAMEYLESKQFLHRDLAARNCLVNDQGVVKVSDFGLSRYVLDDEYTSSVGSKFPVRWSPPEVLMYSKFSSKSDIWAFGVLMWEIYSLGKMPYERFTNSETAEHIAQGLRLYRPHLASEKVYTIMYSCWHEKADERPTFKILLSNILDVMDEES
Tyrosine-protein kinase Lck, sequence (P06239 whole entry): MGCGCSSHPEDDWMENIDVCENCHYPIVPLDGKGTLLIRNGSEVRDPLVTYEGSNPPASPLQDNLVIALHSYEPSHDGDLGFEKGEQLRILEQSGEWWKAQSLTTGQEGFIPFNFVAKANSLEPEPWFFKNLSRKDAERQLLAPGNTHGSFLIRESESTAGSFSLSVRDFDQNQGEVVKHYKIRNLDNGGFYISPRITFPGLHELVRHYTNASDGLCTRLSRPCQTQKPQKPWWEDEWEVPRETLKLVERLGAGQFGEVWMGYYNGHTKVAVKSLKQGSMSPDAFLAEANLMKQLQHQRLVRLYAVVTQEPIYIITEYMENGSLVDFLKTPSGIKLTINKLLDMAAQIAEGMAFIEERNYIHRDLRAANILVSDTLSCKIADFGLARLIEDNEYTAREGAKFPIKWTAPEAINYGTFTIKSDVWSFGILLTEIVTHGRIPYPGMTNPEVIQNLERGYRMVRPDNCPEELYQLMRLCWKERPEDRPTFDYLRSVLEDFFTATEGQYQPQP
Angiopoietin-1 receptor, sequence (Q02763 whole entry): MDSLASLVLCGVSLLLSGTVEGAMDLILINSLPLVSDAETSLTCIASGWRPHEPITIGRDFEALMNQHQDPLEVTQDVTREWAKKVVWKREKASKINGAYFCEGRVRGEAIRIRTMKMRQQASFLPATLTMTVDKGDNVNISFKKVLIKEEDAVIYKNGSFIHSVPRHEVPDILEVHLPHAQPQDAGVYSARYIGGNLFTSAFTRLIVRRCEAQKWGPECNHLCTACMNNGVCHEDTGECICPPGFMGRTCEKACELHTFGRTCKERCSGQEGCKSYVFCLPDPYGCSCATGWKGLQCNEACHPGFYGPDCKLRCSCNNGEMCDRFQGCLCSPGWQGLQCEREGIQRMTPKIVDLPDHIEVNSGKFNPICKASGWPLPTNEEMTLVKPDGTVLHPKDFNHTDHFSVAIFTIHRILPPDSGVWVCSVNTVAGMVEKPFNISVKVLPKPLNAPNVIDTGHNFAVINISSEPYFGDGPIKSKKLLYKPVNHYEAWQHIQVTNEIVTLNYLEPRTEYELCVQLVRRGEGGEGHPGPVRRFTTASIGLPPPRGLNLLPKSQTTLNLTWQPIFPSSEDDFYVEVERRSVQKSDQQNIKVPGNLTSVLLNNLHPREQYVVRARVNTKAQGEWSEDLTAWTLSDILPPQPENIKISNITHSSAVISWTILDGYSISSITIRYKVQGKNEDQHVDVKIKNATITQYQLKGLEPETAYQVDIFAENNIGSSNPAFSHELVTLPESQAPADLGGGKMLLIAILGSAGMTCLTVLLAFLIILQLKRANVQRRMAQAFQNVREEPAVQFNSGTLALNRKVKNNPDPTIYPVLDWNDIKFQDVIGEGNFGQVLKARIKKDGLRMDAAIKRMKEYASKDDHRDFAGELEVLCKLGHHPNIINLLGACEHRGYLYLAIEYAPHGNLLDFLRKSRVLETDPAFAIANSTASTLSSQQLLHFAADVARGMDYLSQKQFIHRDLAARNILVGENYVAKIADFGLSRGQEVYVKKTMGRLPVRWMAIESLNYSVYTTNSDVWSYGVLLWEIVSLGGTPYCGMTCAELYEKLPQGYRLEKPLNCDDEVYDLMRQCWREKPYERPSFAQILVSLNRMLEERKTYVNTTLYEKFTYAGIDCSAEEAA
T1 sequence (Q07912 whole entry): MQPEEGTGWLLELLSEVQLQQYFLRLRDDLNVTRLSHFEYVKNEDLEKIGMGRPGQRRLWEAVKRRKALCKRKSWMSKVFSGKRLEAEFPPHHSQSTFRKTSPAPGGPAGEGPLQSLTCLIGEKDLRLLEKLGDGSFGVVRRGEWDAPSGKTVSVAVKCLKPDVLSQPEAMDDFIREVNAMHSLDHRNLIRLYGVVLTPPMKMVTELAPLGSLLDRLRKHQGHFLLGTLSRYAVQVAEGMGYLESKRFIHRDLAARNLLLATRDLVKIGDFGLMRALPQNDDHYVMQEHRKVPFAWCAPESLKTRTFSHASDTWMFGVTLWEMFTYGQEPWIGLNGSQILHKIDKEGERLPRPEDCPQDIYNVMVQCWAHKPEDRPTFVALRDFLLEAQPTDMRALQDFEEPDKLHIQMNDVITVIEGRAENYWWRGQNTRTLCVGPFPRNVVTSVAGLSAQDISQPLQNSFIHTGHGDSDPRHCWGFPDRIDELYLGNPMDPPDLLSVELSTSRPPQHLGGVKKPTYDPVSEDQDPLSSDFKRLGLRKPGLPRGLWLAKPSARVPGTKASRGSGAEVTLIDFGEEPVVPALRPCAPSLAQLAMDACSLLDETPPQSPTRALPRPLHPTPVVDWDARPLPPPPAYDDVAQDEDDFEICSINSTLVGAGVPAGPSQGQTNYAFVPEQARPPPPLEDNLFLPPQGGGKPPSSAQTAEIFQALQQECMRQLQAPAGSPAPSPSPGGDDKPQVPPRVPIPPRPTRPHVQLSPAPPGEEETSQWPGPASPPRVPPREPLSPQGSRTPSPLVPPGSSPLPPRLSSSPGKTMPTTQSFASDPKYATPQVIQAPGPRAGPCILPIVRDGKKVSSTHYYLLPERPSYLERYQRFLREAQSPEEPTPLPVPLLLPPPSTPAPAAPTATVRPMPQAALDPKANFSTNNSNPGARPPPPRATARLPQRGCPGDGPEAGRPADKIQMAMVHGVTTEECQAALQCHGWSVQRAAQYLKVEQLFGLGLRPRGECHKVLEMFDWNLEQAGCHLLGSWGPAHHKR

## COC(C)(C)CCn1nc(Nc2c(C)cccc2C)c2cnc(Nc3ccc(OCCCN4CCCCC4)c(F)c3)nc21
Activated CDC42 kinase 1 [1]
  IC50: 60 nM
[2]
  AUC: 148 ng·h/mL
Activated CDC42 kinase 1 [3]
  Ki: 3 nM
[4]
  MRT: 2 h
[5]
  Vd: 7.5 L/kg
[6]
  clearance: 58.3 mL/min/kg

## COC(C)(C)CCn1nc(Nc2c(C)cccc2C)c2cnc(Nc3ccc(OCCN4CCCC4)cc3)nc21
Activated CDC42 kinase 1 [1]
  IC50: 20 nM
Activated CDC42 kinase 1 [3]
  Ki: 3 nM
[7]
  Ki: 1590 nM
[8]
  Ki: 170 nM
Angiopoietin-1 receptor
  Ki: 1160 nM
[9]
  Ki: 0.04 nM
[10]
  Ki: 0.25 nM

## CCOc1ccccc1Oc1nc(Nc2ccc(N3CCNCC3)cc2)ncc1C(=O)Nc1c(C)cccc1C
Activated CDC42 kinase 1 [1]
  IC50: 100 nM
[11]
  AUC: 76 ng·h/mL
[12]
  clearance: 63.3 mL/min/kg
Activated CDC42 kinase 1 [3]
  Ki: 20 nM
[7]
  Ki: > 25000 nM
[8]
  Ki: 74 nM
Angiopoietin-1 receptor
  Ki: > 8300 nM
[9]
  Ki: 13 nM
[10]
  Ki: 78 nM

## COC(C)(C)CCn1nc(Nc2c(C)cc(C)cc2C)c2cnc(Nc3ccc(N4CCN(C)CC4)cc3)nc21
Activated CDC42 kinase 1 [1]
  IC50: 50 nM
Activated CDC42 kinase 1 [3]
  Ki: 12 nM

## Cc1cccc(C)c1Nc1nn(CCCN2CCCC2)c2nc(Nc3ccccc3)ncc12
Activated CDC42 kinase 1 [1]
  IC50: 300 nM
Activated CDC42 kinase 1 [3]
  Ki: 100 nM

## OC[C@H](O)CCn1nc(Nc2c(Cl)cccc2Cl)c2cnc(Nc3ccccc3)nc21
Activated CDC42 kinase 1 [1]
  IC50: 20 nM
Activated CDC42 kinase 1 [3]
  Ki: 10 nM
[13]
  bioavailability: 30%

## Cc1cccc(C)c1Nc1nn(CC[C@@H](O)CO)c2nc(Nc3ccccc3)ncc12
Activated CDC42 kinase 1 [1]
  IC50: 60 nM
Activated CDC42 kinase 1 [3]
  Ki: 30 nM

## CN1CCN(CCn2nc(Nc3c(Cl)cccc3Cl)c3cnc(Nc4ccccc4)nc32)CC1
Activated CDC42 kinase 1 [1]
  IC50: 30 nM
Activated CDC42 kinase 1 [3]
  Ki: 10 nM

## ON1CCN(CCn2nc(Nc3c(Cl)cccc3Cl)c3cnc(Nc4ccccc4)nc32)CC1
Activated CDC42 kinase 1 [1]
  IC50: 30 nM
Activated CDC42 kinase 1 [3]
  Ki: 50 nM

## Cc1cccc(C)c1Nc1nn(CC[C@@H](O)CN(C)C)c2nc(Nc3ccccc3)ncc12
Activated CDC42 kinase 1 [1]
  IC50: 190 nM
Activated CDC42 kinase 1 [3]
  Ki: 80 nM

## COC(C)(C)CCn1nc(Nc2c(C)cccc2C)c2cnc(Nc3ccc(N4CCNCC4)cc3)nc21
[2]
  AUC: 104 ng·h/mL
[4]
  MRT: 3.5 h
[5]
  Vd: 20.3 L/kg
[6]
  clearance: 95 mL/min/kg

## COC(C)(C)CCn1nc(Nc2ccccc2)c2cnc(Nc3ccccc3)nc21
Activated CDC42 kinase 1 [3]
  Ki: > 4000 nM

## COC(C)(C)CCn1nc(Nc2c(C)cc(C)cc2C)c2cnc(Nc3ccccc3)nc21
Activated CDC42 kinase 1 [3]
  Ki: > 2500 nM

## CN(C)CCCn1nc(Nc2c(Cl)cccc2Cl)c2cnc(Nc3ccccc3)nc21
Activated CDC42 kinase 1 [1]
  IC50: 20 nM
Activated CDC42 kinase 1 [3]
  Ki: 5 nM

## CCN(CC)CCCn1nc(Nc2c(C)cccc2C)c2cnc(Nc3ccccc3)nc21
Activated CDC42 kinase 1 [1]
  IC50: 140 nM
Activated CDC42 kinase 1 [3]
  Ki: 40 nM

## CN(C)CCn1nc(Nc2c(Cl)cccc2Cl)c2cnc(Nc3ccccc3)nc21
Activated CDC42 kinase 1 [1]
  IC50: 140 nM
Activated CDC42 kinase 1 [3]
  Ki: 5 nM

## COC(C)(C)CCn1nc(Nc2c(C)cccc2C)c2cnc(Nc3ccccc3)nc21
Activated CDC42 kinase 1 [1]
  IC50: 20 nM
Activated CDC42 kinase 1 [3]
  Ki: 3 nM

## COC(C)(C)CCn1nc(Nc2c(Cl)cccc2Cl)c2cnc(Nc3ccccc3)nc21
Activated CDC42 kinase 1 [1]
  IC50: 40 nM
Activated CDC42 kinase 1 [3]
  Ki: 7 nM

## COC(C)(C)CCn1nc(Nc2c(Cl)cccc2Cl)c2cnc(Nc3ccc(N4CCNCC4)cc3)nc21
Activated CDC42 kinase 1 [1]
  IC50: 10 nM
[2]
  AUC: 117 ng·h/mL
Activated CDC42 kinase 1 [3]
  Ki: 12 nM
[4]
  MRT: 3.6 h
[5]
  Vd: 15.4 L/kg
[6]
  clearance: 70 mL/min/kg

## COC(C)(C)CCn1nc(Nc2c(C)cccc2C)c2cnc(Nc3ccc(N4CCN(C)CC4)cc3)nc21
Activated CDC42 kinase 1 [1]
  IC50: 20 nM
Activated CDC42 kinase 1 [3]
  Ki: 2 nM

## CN(C)[C@@H]1CCN(CCn2nc(Nc3c(Cl)cccc3Cl)c3cnc(Nc4ccccc4)nc32)C1
Activated CDC42 kinase 1 [1]
  IC50: 20 nM
Activated CDC42 kinase 1 [3]
  Ki: 10 nM

## CN(C)C(=O)Cn1nc(Nc2c(Cl)cccc2Cl)c2cnc(Nc3ccccc3)nc21
Activated CDC42 kinase 1 [1]
  IC50: 90 nM
Activated CDC42 kinase 1 [3]
  Ki: 30 nM

## COC(C)(C)CCn1nc(Nc2c(C)cccc2C)c2cnc(Nc3ccc(OCCN4CCCC4)c(F)c3)nc21
Activated CDC42 kinase 1 [1]
  IC50: 20 nM
Activated CDC42 kinase 1 [3]
  Ki: 3 nM
[7]
  Ki: > 12500 nM
[8]
  Ki: > 12500 nM
Angiopoietin-1 receptor
  Ki: > 2500 nM
[9]
  Ki: 11 nM
[10]
  Ki: 125 nM

## COC(C)(C)CCn1nc(Nc2c(Cl)cccc2Cl)c2cnc(Nc3ccc(OCCN4CCCC4)c(F)c3)nc21
Activated CDC42 kinase 1 [1]
  IC50: 30 nM
[2]
  AUC: 174 ng·h/mL
Activated CDC42 kinase 1 [3]
  Ki: 2 nM
[4]
  MRT: 2.7 h
[5]
  Vd: 7.7 L/kg
[6]
  clearance: 48.3 mL/min/kg

## COC(C)(C)CCn1nc(Nc2c(C)cc(F)cc2C)c2cnc(Nc3ccc(N4CCN(C)CC4)cc3)nc21
Activated CDC42 kinase 1 [1]
  IC50: 20 nM
Activated CDC42 kinase 1 [3]
  Ki: 10 nM

## COC(C)(C)CCn1nc(Nc2ccccc2)c2cnc(Nc3ccc(N4CCN(C)CC4)cc3)nc21
Activated CDC42 kinase 1 [1]
  IC50: 2100 nM
Activated CDC42 kinase 1 [3]
  Ki: 400 nM

## Cc1cccc(C)c1Nc1nn(CCN2CCOCC2)c2nc(Nc3ccccc3)ncc12
Activated CDC42 kinase 1 [1]
  IC50: 70 nM
Activated CDC42 kinase 1 [3]
  Ki: 50 nM

## O=C(Cn1nc(Nc2c(Cl)cccc2Cl)c2cnc(Nc3ccccc3)nc21)N1CCOCC1
Activated CDC42 kinase 1 [1]
  IC50: 140 nM
Activated CDC42 kinase 1 [3]
  Ki: 70 nM

## OC[C@H]1CCCN1CCn1nc(Nc2c(Cl)cccc2Cl)c2cnc(Nc3ccccc3)nc21
Activated CDC42 kinase 1 [1]
  IC50: 50 nM
Activated CDC42 kinase 1 [3]
  Ki: 30 nM

## COC(C)(C)CCn1nc(Nc2c(C)cc(F)cc2C)c2cnc(Nc3ccccc3)nc21
Activated CDC42 kinase 1 [1]
  IC50: 5500 nM
Activated CDC42 kinase 1 [3]
  Ki: 26 nM

## Cc1cccc(C)c1Nc1nn(CCCN(C)C)c2nc(Nc3ccccc3)ncc12
Activated CDC42 kinase 1 [1]
  IC50: 40 nM
Activated CDC42 kinase 1 [3]
  Ki: 30 nM
